Screening results (PubChem BioAssay)
T cruzi growth: T. cruzi intracellular proliferation inhibitors, primary screen, cell-based, beta-gal Tulahuen parasites, NIH3T3 host, luminescence; T. cruzi beta-gal in NIH3T3, GalScreen luminescence, 90 h; inhibition, % at 8.34 µM; 77,000 tested, 5.9% active;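 active = mean inhibition above about 93%, with at least 55% of replicates each passing it, limit read from the data, passing the limit was not always enough; inconclusive = only one of those two conditions holds; inactive = neither condition holds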
IDH1 R132H inh: inhibitors of IDH1 R132H reductase, primary screen, biochemical, plate reader, single point; Isocitrate dehydrogenase [NADP] cytoplasmic (Homo sapiens), O75874; diaphorase/resazurin fluorescence, 60 min; 70,000 tested, 0.18% active; inhibition, % at 10 µM; in the data active = inhibition above about 34%; inconclusive = no clear call, values can overlap the other calls; inactive = below about 11%
Pf Dd2 inh: P. falciparum Dd2 growth inhibitors, primary screen, SYBR Green fluorescence, single dose replicates; 72 h; stronger effect = lower value; activity change, % at 10 µM; 94,000 tested, 2.3% active; AID 1159554, 2015; in the data active = activity change below about -80%; inconclusive = no clear call, values can overlap the other calls
GASC1 inh: inhibitors of GASC-1 (KDM4C) histone demethylase, primary screen, biochemical, single concentration HTS; Lysine-specific demethylase 4C (Homo sapiens), Q9H3R0; GST-KDM4C 2-372, H3K9me3 peptide, LANCE TR-FRET; inhibition, % at 12.5 µM; 96,000 tested, 0.15% active;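 active = mean replicate inhibition above about 25%, with at least 55% of replicates also reaching it, limit read from the data, passing the limit was not always enough; inconclusive = only one of those two conditions met; inactive = neither condition met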
Target sequence (Q9H3R0 2-372 limits assumed): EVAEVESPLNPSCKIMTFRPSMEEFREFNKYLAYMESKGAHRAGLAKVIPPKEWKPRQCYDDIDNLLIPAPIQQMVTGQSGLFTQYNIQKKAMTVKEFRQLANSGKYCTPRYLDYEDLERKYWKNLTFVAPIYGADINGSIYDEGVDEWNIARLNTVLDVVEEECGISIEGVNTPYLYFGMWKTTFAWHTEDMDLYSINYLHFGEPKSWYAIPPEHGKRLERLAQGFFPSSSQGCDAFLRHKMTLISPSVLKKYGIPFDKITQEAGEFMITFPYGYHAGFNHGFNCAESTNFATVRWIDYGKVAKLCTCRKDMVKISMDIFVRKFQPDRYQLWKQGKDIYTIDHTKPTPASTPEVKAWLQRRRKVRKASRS
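Assay system: GST-GASC-1 enzyme fragment 2-372 | Amount: 10 nM enzyme | Medium: HEPES buffer, pH 7.5, plus ascorbate | Reagent: H3K9me3 peptide substrate, Fe(II), 2-oxoglutarate | Doses: Single-point compound screen | Incubation: 30 min demethylation and 1 h detection at room temperature | Measured by: LANCE TR-FRET, excitation 340 nm, emissions 618 and 671 nm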
Each line names hits and unclear results; the compound was inactive in the other large screens. Most compounds without a hit are left out; they make up all but 5.8% or so of the library.

COc1ccc(C#Cc2ccc3c(c2)[C@@H]2[C@@H](CCN2C(=O)C2CCCCC2)[C@H](CO)N3)cc1	none (no result: IDH1 R132H inh)
Cc1ccc(S(=O)(=O)Nc2cccc3c2O[C@@H](CN(C)S(=O)(=O)c2ccc(C)cc2)[C@@H](C)CN([C@H](C)CO)C3=O)cc1	none
C[C@@H]1CN([C@H](C)CO)C(=O)c2cc(NC(=O)Cc3ccccc3)ccc2O[C@@H](C)CCCCO[C@@H]1CN(C)S(=O)(=O)c1ccccc1	Pf Dd2 inh -81 (no result: T cruzi growth)
C[C@@H]1CCCCO[C@@H](CN(C)C(=O)CCCN(C)C)[C@H](C)CN([C@@H](C)CO)C(=O)c2cc(N(C)C)ccc2O1	none
Cc1ccc(S(=O)(=O)N(C)C[C@@H]2Oc3ccc(NS(=O)(=O)c4ccc(Cl)cc4)cc3CC(=O)N([C@@H](C)CO)C[C@@H]2C)cc1	Pf Dd2 inh -81.0
C[C@H](CO)N1C[C@H](C)[C@@H](CN(C)CC2CCCCC2)Oc2ccc(NC(=O)Nc3ccc(F)cc3)cc2CC1=O	Pf Dd2 inh -89.7
C[C@@H]1CN([C@@H](C)CO)C(=O)c2cc(C#CC3(O)CCCC3)cnc2O[C@@H]1CN(C)C(=O)Cc1ccccc1	none
N#C[C@@H]1[C@H](c2ccccc2-c2cccc(F)c2)[C@H](CO)N1C(=O)C1CCCC1	Pf Dd2 inh -95 (no result: T cruzi growth, IDH1 R132H inh)
COc1ccc(S(=O)(=O)N(C)C[C@H]2OCCCC[C@H](C)Oc3ccc(NC(=O)c4ccccc4)cc3C(=O)N([C@@H](C)CO)C[C@H]2C)cc1	Pf Dd2 inh -85
N#C[C@H]1[C@@H](c2ccc(C#CCC3CCCC3)cc2)[C@H](CO)N1C(=O)c1ccccn1	T cruzi growth 101 (no result: IDH1 R132H inh)
COc1ccc(-c2ccc3c(c2)O[C@H](CN(C)C(C)=O)[C@@H](C)CN([C@H](C)CO)S3(=O)=O)cc1	IDH1 R132H inh 54, GASC1 inh 56
C[C@H]1CN([C@@H](C)CO)C(=O)c2cc(C#Cc3ccccc3)cnc2O[C@H]1CN(C)S(=O)(=O)c1ccccc1F	none (no result: GASC1 inh)
C[C@H](CO)N1C[C@H](C)[C@@H](CN(C)C(=O)Cc2ccccc2)Oc2cc(-c3ccccc3)ccc2S1(=O)=O	none (no result: T cruzi growth)
C[C@@H]1CN([C@H](C)CO)C(=O)c2cc(NS(=O)(=O)c3cccs3)ccc2O[C@@H](C)CCCCO[C@@H]1CN(C)S(=O)(=O)c1cn(C)cn1	none (no result: IDH1 R132H inh)
C[C@H](CO)N1C[C@H](C)[C@@H](CN(C)Cc2ccc(C(=O)Nc3ccccc3N)cc2)Oc2ccc(NC(=O)C3CCCCC3)cc2CC1=O	Pf Dd2 inh -84.9
COc1ccc(S(=O)(=O)N(C)C[C@@H]2Oc3ccc(NS(=O)(=O)c4ccc(Cl)cc4)cc3CC(=O)N([C@@H](C)CO)C[C@@H]2C)cc1	Pf Dd2 inh -83
COc1ccc2c3c(n(C)c2c1)[C@@H](CO)N(Cc1ccc(Cl)cc1)CC31CCN(CC2CC2)CC1	Pf Dd2 inh -91 (no result: T cruzi growth, IDH1 R132H inh)
Cc1ccc(S(=O)(=O)N(C)C[C@@H]2OCCCC[C@H](C)Oc3ccc(NC(=O)C4CCCCC4)cc3C(=O)N([C@H](C)CO)C[C@H]2C)cc1	Pf Dd2 inh -86 (no result: IDH1 R132H inh)
C[C@@H]1CN([C@H](C)CO)C(=O)c2ccccc2-c2ccccc2CO[C@H]1CN(C)C(=O)Nc1cccc(C(F)(F)F)c1	Pf Dd2 inh -87 (no result: IDH1 R132H inh)
C[C@@H]1CCCCO[C@@H](CN(C)S(=O)(=O)c2ccccc2)[C@H](C)CN([C@H](C)CO)C(=O)c2cc(NC(=O)Nc3ccccc3)ccc2O1	none
C[C@@H]1CN([C@@H](C)CO)C(=O)c2cc(NS(=O)(=O)c3ccc(F)cc3)ccc2O[C@H]1CN(C)Cc1ccc(C(=O)Nc2ccccc2N)cc1	Pf Dd2 inh -84.5 (no result: T cruzi growth)
O=C(O)C[C@@H]1C[C@@H]2c3cc(NS(=O)(=O)c4ccccc4)ccc3O[C@@H]2[C@H](CO)O1	Pf Dd2 inh -94 (no result: T cruzi growth, IDH1 R132H inh)
CCCNC(=O)N1[C@H](C#N)[C@H](c2ccc(-c3cccc(OC)c3)cc2)[C@H]1CO	Pf Dd2 inh -85 (no result: IDH1 R132H inh)
COc1ccccc1NC(=O)N1CCCCN2[C@@H](CO)[C@H](c3ccc(C#CC4CCCC4)cc3)[C@@H]2C1	Pf Dd2 inh -83.0 (no result: IDH1 R132H inh)
C[C@H]1CN([C@@H](C)CO)C(=O)c2c(c3ccccc3n2C)-c2ccccc2CO[C@H]1CN(C)S(=O)(=O)c1ccc(C(F)(F)F)cc1	Pf Dd2 inh -91 (no result: T cruzi growth, IDH1 R132H inh)
COC(=O)C[C@@H]1CC[C@@H]2[C@@H](COc3ccc(NS(=O)(=O)c4cccc(F)c4)cc3C(=O)N2C)O1	none (no result: IDH1 R132H inh)
COc1ccccc1-c1ccc2c(c1)O[C@H](CN(C)Cc1ccc3c(c1)OCO3)[C@@H](C)CN([C@H](C)CO)S2(=O)=O	Pf Dd2 inh -84 (no result: T cruzi growth)
CO[C@H]1CN(C)C(=O)c2cc(NC(=O)Nc3c(C)noc3C)ccc2OC[C@H](C)N(CCC(F)(F)F)C[C@H]1C	none
C[C@@H]1CCCCO[C@@H](CN(C)C(=O)CCC(F)(F)F)[C@@H](C)CN([C@@H](C)CO)C(=O)c2cc(NC(=O)C3CCCCC3)ccc2O1	none (no result: IDH1 R132H inh)
O=S(=O)(Nc1cccnc1)c1cccc(S(=O)(=O)c2ccc(Cl)c(Cl)c2)c1	IDH1 R132H inh 46.7 (no result: T cruzi growth, Pf Dd2 inh, GASC1 inh)
CN1C(=O)c2cc(NC(=O)C3CCCC3)ccc2OC[C@@H]2O[C@H](CC(=O)Nc3ccccc3)CC[C@H]21	none (no result: IDH1 R132H inh)
C[C@@H]1CN([C@H](C)CO)C(=O)c2cccc(NC(=O)Nc3ccc4c(c3)OCO4)c2O[C@@H]1CN(C)Cc1ccc(Cl)c(Cl)c1	none (no result: IDH1 R132H inh)
C[C@H]1CN([C@@H](C)CO)C(=O)c2cc(NC(=O)Nc3cccc4ccccc34)ccc2O[C@H]1CN(C)C(=O)Nc1ccc2c(c1)OCO2	none
C[C@@H]1CN([C@@H](C)CO)S(=O)(=O)c2ccc(-c3cccnc3)cc2O[C@@H]1CN(C)Cc1cccnc1	none (no result: IDH1 R132H inh)
C[C@@H]1CN([C@@H](C)CO)C(=O)c2cc(NC(=O)Nc3ccccc3)ccc2O[C@@H](C)CCCCO[C@@H]1CN(C)S(=O)(=O)c1ccccc1	none
C[C@@H]1CN([C@H](C)CO)C(=O)Cc2cc(NS(=O)(=O)c3cccs3)ccc2O[C@H]1CN(C)Cc1ccc(Oc2ccccc2)cc1	none
C[C@@H](NC(=O)C[C@H]1C[C@@H]2c3cc(NS(=O)(=O)c4ccc(F)cc4)ccc3O[C@@H]2[C@H](CO)O1)c1ccccc1	Pf Dd2 inh -99
C[C@H]1CN([C@@H](C)CO)C(=O)c2cc(NC(=O)Cc3cn(C)c4ccccc34)ccc2O[C@@H]1CN(C)S(=O)(=O)c1ccccc1	Pf Dd2 inh -84 (no result: IDH1 R132H inh, GASC1 inh)
C[C@@H]1CCCCO[C@@H](CN(C)C(=O)C2CCCCC2)[C@H](C)CN([C@H](C)CO)C(=O)c2cc(NC(=O)Nc3ccc4c(c3)OCO4)ccc2O1	T cruzi growth 106.6
COc1ccc2c3c(n(C)c2c1)[C@H](CO)N(Cc1ccc(Cl)cc1)CC31CN(CC2CC2)C1	none (no result: T cruzi growth, IDH1 R132H inh)
C/C=C/c1ccc([C@@H]2[C@@H](CNC(=O)CC3CC3)N(C(C)=O)[C@H]2CO)cc1	none (no result: IDH1 R132H inh)
COc1ccc(-c2cn(CC[C@H]3CC[C@@H](NC(=O)c4cnccn4)[C@H](CO)O3)nn2)cc1	none
